PubChem BioAssay AID493157 (Broad Institute, 2011)
Active and inactive are the calls of the source.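 The calls were made as follows: active = growth-lowering compounds whose AC50 is at most ten times the top tested dose; inconclusive = flat curve with moderate signal loss, or a poor fit; inactive = the rest.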

What was measured:
[1] = C. albicans growth inhibition without fluconazole, dose response, counter-screen for antifungal drug resistance project, CaCi-2 strain, Alamar Blue, dry powder, set 8 (AID 493157); conditions: C. albicans CaCi-2 growth without fluconazole, Alamar Blue, 48 h
Method in brief: (§1)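 Test system: fluconazole-resistant Candida albicans clinical isolate CaCi-2, no fluconazole present; Quantity: inoculum OD600 0.00015; Medium: RPMI-based synthetic defined medium with MOPS, glucose and uridine; Timing: 48 h static compound exposure, 37 °C, 2 h Alamar Blue; Signal: Alamar Blue fluorescence, 544/590 nm; Evaluation: yeast growth via fluorescence; Benchmarks: geldanamycin positive control.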

[2] = test system: C. albicans CaCi-2 (fluconazole-resistant clinical isolate) growth without fluconazole, Alamar Blue, 48 h; test: as above
Method in brief: as §1

COC(=O)Cn1c(-c2ccccc2)nc2ccccc21
max activity ([1]; at 6 µM): 19.2% (inactive)

O=C(Cn1c2ccccc2c2nc3n(c(=O)c21)CCS3)N1CCCC1
max activity ([1]; at 12 µM): 17.2% (inactive)

COc1ccc(-c2n[nH]c3ccccc23)cc1
max activity ([1]; at 6 µM): -32.5% (inactive)

COC(=O)Cn1nc(-c2cccc(F)c2)c2ccccc21
max activity ([1]; at 0.8 µM): -22.1% (inactive)

COC(=O)Cn1nc(-c2ccc(F)cc2)c2ccccc21
max activity ([1]; at 3 µM): -27% (inactive)

O=C(Cn1c2ccccc2c2nc3n(c(=O)c21)CCS3)N1CCOCC1
max activity ([1]; at 0.8 µM): -18.5% (inactive)

COC(=O)CCCn1nc(-c2ccccc2)c2ccccc21
max activity ([1]; at 1.6 µM): -17.6% (inactive)

COC(=O)Cn1nc(-c2ccccc2)c2ccccc21
max activity ([1]; at 12 µM): 35.4% (inactive)

CCCCn1nc(-c2ccccc2)c2ccccc21
max activity ([1]; at 26 µM): 28% (inactive)

O=C1OCCC1n1nc(-c2ccccc2)c2ccccc21 (centres undefined)
max activity ([1]; at 0.195 µM): -31.5% (inactive)

O=C(Cn1c2ccccc2c2ccncc21)N1CCCCC1
max activity ([1]; at 6 µM): -15.9% (inactive)

O=C(Cn1c2ccccc2c2nc3n(c(=O)c21)CCS3)N1CCCCC1
max activity ([1]; at 0.1 µM): -24.6% (inactive)

COC(=O)Cn1nc(-c2ccc(C#N)cc2)c2ccccc21
max activity ([1]; at 26 µM): -38.6% (inactive)

CCC(=O)Cn1nc(-c2ccccc2)c2ccccc21
max activity ([1]; at 0.8 µM): -10.2% (inactive)

O=C(Cn1c2ccc(F)cc2c2nc3n(c(=O)c21)CCS3)N1CCCCCC1
max activity ([1]; at 26 µM): 13.5% (inactive)

COC(=O)Cn1ncc2ccccc21
max activity ([1]; at 26 µM): -25.4% (inactive)

O=C(Cn1c2ccc(F)cc2c2nc3n(c(=O)c21)CCS3)N1CCCCC1
max activity ([1]; at 26 µM): 27.4% (inactive)

CCN(CC)C(=O)Cn1c2ccccc2c2nc3n(c(=O)c21)CCS3
max activity ([1]; at 0.38 µM): -31.2% (inactive)

O=C(O)Cn1nc(-c2ccccc2)c2ccccc21
max activity ([1]; at 6 µM): 18.6% (inactive)

COC(=O)C(C)(C)n1nc(-c2ccccc2)c2ccccc21
max activity ([1]; at 0.1 µM): -31.3% (inactive)

COC(=O)Cn1nc(I)c2ccccc21
max activity ([1]; at 1.6 µM): -30.3% (inactive)

COC(=O)Cn1nc(-c2ccccc2C)c2ccccc21
max activity ([1]; at 26 µM): 1.36% (inactive)

O=C(Cn1c2ccc(F)cc2c2nc3n(c(=O)c21)CCS3)N1CCCC1
max activity ([1]; at 0.1 µM): -25.8% (inactive)

O=C(Cn1nc(-c2ccccc2)c2ccccc21)OC1CCC1
AC50 [2]: > 26 µM (inactive)

COC(=O)Cn1nc(-c2ccccc2)c2ccc(C(F)(F)F)cc21
max activity ([1]; at 0.1 µM): -34% (inactive)

CC1CCN(C(=O)Cn2c3ccccc3c3nc4n(c(=O)c32)CCS4)CC1
max activity ([1]; at 12 µM): -29.8% (inactive)

FC(F)(F)c1ccc(-c2n[nH]c3ccccc23)cc1
max activity ([1]; at 0.195 µM): -25.6% (inactive)

CCN(CC)C(=O)Cn1c2ccc(F)cc2c2nc3n(c(=O)c21)CCS3
max activity ([1]; at 0.38 µM): -28.9% (inactive)

COC(=O)Cn1nc(-c2ccccc2)c2cccc(C(F)(F)F)c21
max activity ([1]; at 0.1 µM): -21.2% (inactive)
